Measurements taken from ChEMBL document CHEMBL1155063 (Bioorg Med Chem, 2008).
Calls of active or inactive are those of the source. No cut-off for these calls is given here.

What was measured:
[1] = molecular target: T1, Telomerase reverse transcriptase (Homo sapiens, UniProt O14746); test: Effect on human TERT expressed in H1299 cells at 10 uM after 24 hrs by SEAP assay relative to control
[2] = molecular target: T1, Telomerase reverse transcriptase; test: Effect on human TERT expressed in BJ1 cells at 100 uM after 24 hrs by SEAP assay relative to control; settings: BJ
[3] = molecular target: T1, Telomerase reverse transcriptase; test: Effect on human TERT expressed in H1299 cells at 100 uM after 24 hrs by SEAP assay relative to control
[4] = molecular target: T1, Telomerase reverse transcriptase; test: Inhibition of telomerase in human H1299 cells at 1 to 20 uM by TRAP assay; format: cell-based
In short: (§1)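 Modified TRAP assay using 2 µg total lysate from H1299 lung cancer cells as the telomerase source. Compounds were tested at 1, 5, 10 and 20 µM. Products were resolved on 10% polyacrylamide gels and stained with SYBR Green. A Taq-polymerase internal control was included, along with positive and negative controls.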

[5] = Cytotoxicity against human TERT immortalized BJ1 cells at 10 uM after 48 hrs by MTT assay relative to control; format: cell-based, BJ
In short: (§2)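 hTERT-immortalized BJ1 fibroblasts were grown in DMEM with 10% FCS, 1 mM pyruvate and 4 mM […]. Cells (about 2 × 10^3 per well) were seeded and held 24 h at 37 °C. Compounds were freshly dissolved in DMSO, diluted into medium and left on the cells 48 h. MTT was added for 4 h, then SDS/DMF lysis buffer for 16 h. Absorbance was read at 550 nm and expressed relative to untreated cells (100%).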

[6] = molecular target: T1, Telomerase reverse transcriptase; test: Effect on human TERT expressed in BJ1 cells at 10 uM after 24 hrs by SEAP assay relative to control; settings: BJ
[7] = Cell viability of human H1299 cells at 1 uM after 48 hrs by MTT assay relative to control; settings: NCI-H1299, 48 h
[8] = Cytotoxicity against human H1299 cells at 100 uM after 48 hrs by MTT assay realtive to control; format: functional; settings: NCI-H1299, 48 h
In short: (§3)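 H1299 non-small-cell lung cells were kept in RPMI 1640 with 10% FBS and penicillin/streptomycin at 37 °C under 5% CO2. About 2 × 10^3 cells per well were pre-incubated for 24 h. Compound was added from freshly made DMSO solution diluted in complete medium and left for 48 h. MTT was then added for 4 h at 37 °C, followed by 20% SDS/50% DMF lysis buffer for 16 h at 37 °C, and absorbance read at 550 nm.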

[9] = Cytotoxicity against human TERT immortalized BJ1 cells at 1 uM after 48 hrs by MTT assay relative to control; format: cell-based, BJ
In short: as §2

[10] = Cytotoxicity against human H1299 cells at 10 uM after 48 hrs by MTT assay realtive to control; format: functional; settings: NCI-H1299, 48 h
In short: as §3

[11] = molecular target: T1, Telomerase reverse transcriptase; test: Effect on human TERT expressed in H1299 cells at 1 uM after 24 hrs by SEAP assay relative to control
[12] = molecular target: T1, Telomerase reverse transcriptase; test: Effect on human TERT expressed in BJ1 cells at 1 uM after 24 hrs by SEAP assay realtive to control; settings: BJ
[13] = Cytotoxicity against human TERT immortalized BJ1 cells at 100 uM after 48 hrs by MTT assay relative to control; format: cell-based, BJ
In short: as §2

[14] = molecular target: T1, Telomerase reverse transcriptase; test: Inhibition of G-quadruplex-induced human TERT in H1299 cells by TRAP assay; format: cell-based
In short: as §1

T1 sequence (O14746 whole entry): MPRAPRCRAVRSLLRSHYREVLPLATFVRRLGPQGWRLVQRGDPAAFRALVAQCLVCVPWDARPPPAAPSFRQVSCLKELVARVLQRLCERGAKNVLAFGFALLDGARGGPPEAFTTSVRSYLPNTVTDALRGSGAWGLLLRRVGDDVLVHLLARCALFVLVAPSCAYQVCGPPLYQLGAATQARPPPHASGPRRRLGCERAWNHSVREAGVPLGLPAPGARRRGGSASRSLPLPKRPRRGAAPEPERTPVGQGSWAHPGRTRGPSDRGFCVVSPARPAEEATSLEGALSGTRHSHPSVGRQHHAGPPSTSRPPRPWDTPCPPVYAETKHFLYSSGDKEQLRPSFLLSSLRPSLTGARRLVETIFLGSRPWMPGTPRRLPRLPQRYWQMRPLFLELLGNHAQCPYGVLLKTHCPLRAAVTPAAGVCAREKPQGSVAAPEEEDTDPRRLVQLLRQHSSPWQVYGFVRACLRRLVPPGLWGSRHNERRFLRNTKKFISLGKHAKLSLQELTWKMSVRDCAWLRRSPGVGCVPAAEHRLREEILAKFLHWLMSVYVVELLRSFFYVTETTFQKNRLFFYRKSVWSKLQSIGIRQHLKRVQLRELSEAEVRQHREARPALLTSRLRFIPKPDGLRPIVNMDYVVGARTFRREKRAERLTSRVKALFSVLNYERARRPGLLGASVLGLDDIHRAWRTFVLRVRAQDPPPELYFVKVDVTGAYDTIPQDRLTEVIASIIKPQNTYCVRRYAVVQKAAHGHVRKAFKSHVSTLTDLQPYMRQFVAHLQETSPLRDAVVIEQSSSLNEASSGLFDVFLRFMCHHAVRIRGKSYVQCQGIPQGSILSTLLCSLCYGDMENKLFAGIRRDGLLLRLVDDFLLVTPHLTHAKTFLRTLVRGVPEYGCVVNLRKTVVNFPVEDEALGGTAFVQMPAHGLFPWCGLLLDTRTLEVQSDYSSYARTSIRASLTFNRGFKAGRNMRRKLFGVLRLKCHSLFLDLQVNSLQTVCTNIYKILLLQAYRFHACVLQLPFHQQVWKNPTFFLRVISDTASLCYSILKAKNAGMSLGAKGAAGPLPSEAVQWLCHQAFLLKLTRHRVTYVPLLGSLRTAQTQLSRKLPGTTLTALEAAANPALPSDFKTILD

| SMILES | residual activity [1] [%] | residual activity [2] [%] | residual activity [3] [%] | Activity [4] | viability at 48 h, 10 µM [5] [%] | residual activity [6] [%] | cell viability at 1 µM [7] [%] | viability at 100 µM [8] [%] | viability at 48 h, 1 µM [9] [%] | viability at 10 µM [10] [%] | residual activity [11] [%] | residual activity [12] [%] | viability at 48 h, 100 µM [13] [%] | IC50 [14] [µM] |
| --- | --- | --- | --- | --- | --- | --- | --- | --- | --- | --- | --- | --- | --- | --- |
| CN(C)CCC(=O)Nc1ccc2c(c1)C(=O)c1cc(NC(=O)CCN(C)C)ccc1C2=O | 13 | 38 | 1 | Active | 30 | 61 | 1 | 1 | 94 | 53 | 5 | 86 | 22 |  |
| O=C(CCN1CCCCC1)Nc1ccc2c(c1)C(=O)c1cc(NC(=O)CCN3CCCCC3)ccc1C2=O | 33 |  | 25 | Active | 54 |  | 87 | 18 | 92 | 44 | 55 |  | 41 | 8.4 |
| CCN(CC)CC(=O)Nc1ccc2c(c1)C(=O)c1cc(NC(=O)CN(CC)CC)ccc1C2=O | 61 | 116 | 37 |  | 67 | 131 | 101 | 25 | 116 | 47 | 90 | 26 | 50 |  |
| CCC(=O)Nc1ccc2c(c1)C(=O)c1cc(NC(=O)CC)ccc1C2=O | 95 | 51 | 85 |  | 57 | 64 | 70 | 35 | 77 | 38 | 90 | 78 | 48 |  |
| O=C(CN1CCCCC1)Nc1ccc2c(c1)C(=O)c1cc(NC(=O)CN3CCCCC3)ccc1C2=O | 69 | 103 | 63 |  | 78 | 121 | 50 | 35 | 89 | 37 | 74 | 118 | 22 |  |
| CCCCNCCC(=O)Nc1ccc2c(c1)C(=O)c1cc(NC(=O)CCNCCCC)ccc1C2=O | 33 | 111 | 22 |  | 70 | 95 | 82 | 14 | 80 | 52 | 56 | 88 | 40 |  |
| CCCNCCC(=O)Nc1ccc2c(c1)C(=O)c1cc(NC(=O)CCNCCC)ccc1C2=O | 22 |  | 13 | Active | 65 | 133 | 80 | 13 | 75 | 50 | 52 |  | 38 |  |
| O=C(CCN1CCNCC1)Nc1ccc2c(c1)C(=O)c1cc(NC(=O)CCN3CCNCC3)ccc1C2=O | 71 | 131 | 71 | Active | 100 | 118 | 97 | 102 | 96 | 94 | 75 |  | 88 |  |
| O=C1c2ccc(NC(=O)C3CCCCC3)cc2C(=O)c2cc(NC(=O)C3CCCCC3)ccc21 | 93 | 22 | 80 |  | 76 | 14 | 90 | 52 | 87 | 63 | 96 | 14 | 64 |  |
| CCNCC(=O)Nc1ccc2c(c1)C(=O)c1cc(NC(=O)CNCC)ccc1C2=O | 35 | 17 | 34 |  | 56 | 41 | 52 | 3 | 72 | 24 | 60 | 90 | 37 |  |
| O=C(CCc1ccccc1)Nc1ccc2c(c1)C(=O)c1cc(NC(=O)CCc3ccccc3)ccc1C2=O | 79 | 43 | 61 |  | 44 | 92 | 102 | 76 | 89 | 94 | 89 | 74 | 44 |  |
| CCNCCC(=O)Nc1ccc2c(c1)C(=O)c1cc(NC(=O)CCNCC)ccc1C2=O | 33 | 97 | 22 | Active | 73 |  | 86 | 34 | 82 | 59 | 68 |  | 42 |  |
